{"source": "ChEMBL document CHEMBL1134783", "about": "“N-Arylsulfonylindole derivatives as serotonin 5-HT(6) receptor ligands” (J Med Chem, 2001)", "key": {"[1]": {"biological_target": "5-hydroxytryptamine receptor 6 (Homo sapiens, UniProt P50406)", "sequence (P50406 whole entry)": "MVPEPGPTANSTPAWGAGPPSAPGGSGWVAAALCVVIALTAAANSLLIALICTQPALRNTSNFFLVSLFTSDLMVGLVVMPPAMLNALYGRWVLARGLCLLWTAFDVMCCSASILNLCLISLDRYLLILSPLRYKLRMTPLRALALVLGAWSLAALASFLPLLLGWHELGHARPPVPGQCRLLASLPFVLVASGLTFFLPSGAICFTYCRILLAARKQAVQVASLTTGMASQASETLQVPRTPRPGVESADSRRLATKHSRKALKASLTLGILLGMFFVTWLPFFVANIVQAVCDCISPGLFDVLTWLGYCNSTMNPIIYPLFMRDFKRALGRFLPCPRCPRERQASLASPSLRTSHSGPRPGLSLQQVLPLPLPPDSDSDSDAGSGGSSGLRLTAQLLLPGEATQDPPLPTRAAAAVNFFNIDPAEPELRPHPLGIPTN", "assay": "Binding affinity as displacement of [3H]5-HT binding to 5-hydroxytryptamine 6 receptor in HeLa cells.", "assay_type": "cell-based", "outline": "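Human 5-HT6 stably expressed in HeLa cells; washed membranes in 50 mM Tris, 0.03% ascorbic acid, pH 7.6. Nonspecific binding defined with 10 µM 5-HT. Filtration and scintillation counting; one-site fit gave IC50, converted to Ki by Cheng-Prusoff. Geometric mean of ≥3 experiments, each in duplicate.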"}, "[2]": {"biological_target": "T1, 5-hydroxytryptamine receptor 1A (Homo sapiens, UniProt P08908)", "T1 sequence (P08908 whole entry)": "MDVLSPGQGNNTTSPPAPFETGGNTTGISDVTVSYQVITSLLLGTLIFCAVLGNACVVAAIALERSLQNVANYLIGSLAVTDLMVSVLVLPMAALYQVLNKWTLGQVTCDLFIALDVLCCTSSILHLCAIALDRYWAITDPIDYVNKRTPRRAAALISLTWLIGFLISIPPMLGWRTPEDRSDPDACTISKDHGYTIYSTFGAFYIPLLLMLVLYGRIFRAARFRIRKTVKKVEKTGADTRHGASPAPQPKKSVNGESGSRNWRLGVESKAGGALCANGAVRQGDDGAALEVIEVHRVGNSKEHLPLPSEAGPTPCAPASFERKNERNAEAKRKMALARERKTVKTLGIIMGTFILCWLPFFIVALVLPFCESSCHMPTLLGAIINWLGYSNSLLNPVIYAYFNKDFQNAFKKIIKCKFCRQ", "assay": "Binding affinity against 5-hydroxytryptamine 1A receptor in HeLa cells was determined using [3H]5-HT", "assay_type": "cell-based"}, "D(3) dopamine receptor": {"biological_target": "D(3) dopamine receptor (Homo sapiens, UniProt P35462)", "sequence (P35462 whole entry)": "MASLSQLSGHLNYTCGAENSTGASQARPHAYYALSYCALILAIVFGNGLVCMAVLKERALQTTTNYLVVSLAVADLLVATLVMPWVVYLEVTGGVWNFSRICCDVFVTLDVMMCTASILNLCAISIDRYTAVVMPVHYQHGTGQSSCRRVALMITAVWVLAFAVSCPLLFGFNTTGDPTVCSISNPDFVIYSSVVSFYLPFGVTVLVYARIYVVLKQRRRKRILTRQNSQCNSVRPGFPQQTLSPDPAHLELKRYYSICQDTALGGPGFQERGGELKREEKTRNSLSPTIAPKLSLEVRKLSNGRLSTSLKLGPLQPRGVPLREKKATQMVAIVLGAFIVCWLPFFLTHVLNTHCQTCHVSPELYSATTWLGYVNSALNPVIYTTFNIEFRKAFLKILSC", "assay": "Binding affinity against dopamine receptor D3 in HEK 293 cells using [3H]spiperone radioligand", "assay_type": "cell-based, HEK293"}, "D(2) dopamine receptor": {"biological_target": "D(2) dopamine receptor (Homo sapiens, UniProt P14416)", "sequence (P14416 whole entry)": "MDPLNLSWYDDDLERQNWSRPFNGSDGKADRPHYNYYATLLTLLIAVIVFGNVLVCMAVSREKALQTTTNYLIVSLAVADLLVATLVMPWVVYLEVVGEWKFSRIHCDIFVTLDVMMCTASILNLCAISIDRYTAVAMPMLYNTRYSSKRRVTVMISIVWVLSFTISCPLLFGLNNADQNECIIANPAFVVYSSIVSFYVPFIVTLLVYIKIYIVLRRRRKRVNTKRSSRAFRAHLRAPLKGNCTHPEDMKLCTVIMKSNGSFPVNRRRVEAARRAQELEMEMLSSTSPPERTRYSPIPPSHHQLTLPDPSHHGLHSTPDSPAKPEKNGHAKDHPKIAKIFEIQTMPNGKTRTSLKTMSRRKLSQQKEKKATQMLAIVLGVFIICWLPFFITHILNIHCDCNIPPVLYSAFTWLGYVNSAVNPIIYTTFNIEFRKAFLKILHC", "assay": "Binding affinity against dopamine receptor D2 using [3H]spiperone radioligand in CHO cells", "assay_type": "cell-based"}, "[3]": {"biological_target": "T2, 5-hydroxytryptamine receptor 1F (Homo sapiens, UniProt P30939)", "T2 sequence (P30939 whole entry)": "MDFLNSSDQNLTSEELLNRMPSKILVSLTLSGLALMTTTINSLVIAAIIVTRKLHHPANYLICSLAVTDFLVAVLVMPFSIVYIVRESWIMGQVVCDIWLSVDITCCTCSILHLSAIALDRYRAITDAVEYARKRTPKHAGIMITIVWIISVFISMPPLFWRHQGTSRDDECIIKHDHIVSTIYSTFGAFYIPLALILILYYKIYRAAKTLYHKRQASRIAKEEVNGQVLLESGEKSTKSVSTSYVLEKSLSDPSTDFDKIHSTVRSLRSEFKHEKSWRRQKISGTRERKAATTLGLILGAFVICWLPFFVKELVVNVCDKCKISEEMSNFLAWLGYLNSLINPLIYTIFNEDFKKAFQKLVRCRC", "assay": "Binding affinity against 5-hydroxytryptamine 1F receptor in CHO cells using [3H]5-HT radioligand", "assay_type": "cell-based"}, "[4]": {"biological_target": "5-hydroxytryptamine receptor 1D (Homo sapiens, UniProt P28221)", "sequence (P28221 whole entry)": "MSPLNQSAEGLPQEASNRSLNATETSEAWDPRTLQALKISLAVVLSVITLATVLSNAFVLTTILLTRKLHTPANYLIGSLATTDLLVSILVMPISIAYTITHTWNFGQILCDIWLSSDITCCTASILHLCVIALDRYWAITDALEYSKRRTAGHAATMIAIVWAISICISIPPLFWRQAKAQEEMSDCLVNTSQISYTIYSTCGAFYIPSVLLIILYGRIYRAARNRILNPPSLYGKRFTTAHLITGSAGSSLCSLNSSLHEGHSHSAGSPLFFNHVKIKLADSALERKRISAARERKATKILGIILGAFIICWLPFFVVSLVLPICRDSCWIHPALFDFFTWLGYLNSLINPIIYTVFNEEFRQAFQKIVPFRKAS", "assay": "Binding affinity against 5-hydroxytryptamine 1D receptor in CHO cells using [3H]5-HT as radioligand", "assay_type": "cell-based"}, "[5]": {"biological_target": "5-hydroxytryptamine receptor 1B (Homo sapiens, UniProt P28222)", "sequence (P28222 whole entry)": "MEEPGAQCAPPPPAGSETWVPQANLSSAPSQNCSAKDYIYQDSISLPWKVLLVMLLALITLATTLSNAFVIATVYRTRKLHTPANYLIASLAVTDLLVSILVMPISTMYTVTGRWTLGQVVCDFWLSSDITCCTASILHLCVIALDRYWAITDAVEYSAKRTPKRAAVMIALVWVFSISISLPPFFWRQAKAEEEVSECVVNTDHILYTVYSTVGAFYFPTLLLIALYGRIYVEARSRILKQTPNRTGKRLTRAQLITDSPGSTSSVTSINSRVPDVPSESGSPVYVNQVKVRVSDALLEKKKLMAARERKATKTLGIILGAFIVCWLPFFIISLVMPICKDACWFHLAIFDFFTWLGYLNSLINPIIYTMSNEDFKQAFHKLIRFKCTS", "assay": "Binding affinity against 5-hydroxytryptamine 1B receptor in CHO cells using [3H]5-HT as radioligand", "assay_type": "cell-based"}, "[6]": {"biological_target": "5-hydroxytryptamine receptor 7 (Homo sapiens, UniProt P34969)", "sequence (P34969 whole entry)": "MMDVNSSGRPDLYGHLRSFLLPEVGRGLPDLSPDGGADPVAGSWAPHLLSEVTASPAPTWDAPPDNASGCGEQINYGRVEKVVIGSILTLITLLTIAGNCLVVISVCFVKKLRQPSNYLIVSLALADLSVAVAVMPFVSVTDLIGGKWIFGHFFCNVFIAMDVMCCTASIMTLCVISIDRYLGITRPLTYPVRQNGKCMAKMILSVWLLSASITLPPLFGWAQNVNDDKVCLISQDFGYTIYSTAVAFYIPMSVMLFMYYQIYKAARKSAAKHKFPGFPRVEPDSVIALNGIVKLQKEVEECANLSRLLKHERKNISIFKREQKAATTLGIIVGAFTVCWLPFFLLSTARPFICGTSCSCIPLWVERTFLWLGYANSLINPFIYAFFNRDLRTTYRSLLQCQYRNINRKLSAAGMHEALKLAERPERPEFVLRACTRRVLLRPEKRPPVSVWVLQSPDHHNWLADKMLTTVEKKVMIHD", "assay": "Binding affinity for 5-hydroxytryptamine 7 receptor human cloned receptors in CHO cells using [3H]5-HT", "assay_type": "cell-based"}, "D(4) dopamine receptor": {"biological_target": "T3, D(4) dopamine receptor (Homo sapiens, UniProt P21917)", "T3 sequence (P21917 whole entry)": "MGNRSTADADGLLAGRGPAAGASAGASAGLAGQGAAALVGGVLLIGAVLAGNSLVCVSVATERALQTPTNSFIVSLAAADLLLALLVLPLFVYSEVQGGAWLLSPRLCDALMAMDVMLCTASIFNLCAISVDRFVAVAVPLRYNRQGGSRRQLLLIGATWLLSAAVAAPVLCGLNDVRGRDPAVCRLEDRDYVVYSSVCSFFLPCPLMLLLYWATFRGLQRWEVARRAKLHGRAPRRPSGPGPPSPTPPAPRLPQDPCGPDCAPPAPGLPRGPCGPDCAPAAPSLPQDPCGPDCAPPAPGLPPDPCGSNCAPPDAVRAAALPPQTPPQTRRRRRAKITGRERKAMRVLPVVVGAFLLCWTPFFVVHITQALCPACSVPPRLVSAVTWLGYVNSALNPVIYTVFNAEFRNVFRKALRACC", "assay": "Binding affinity against dopamine receptor D4 cloned in HEK 293 cells using [3H]spiperone radioligand", "assay_type": "cell-based, HEK293"}, "[7]": {"biological_target": "5-hydroxytryptamine receptor 5A (Rattus norvegicus, UniProt P35364)", "sequence (P35364 whole entry)": "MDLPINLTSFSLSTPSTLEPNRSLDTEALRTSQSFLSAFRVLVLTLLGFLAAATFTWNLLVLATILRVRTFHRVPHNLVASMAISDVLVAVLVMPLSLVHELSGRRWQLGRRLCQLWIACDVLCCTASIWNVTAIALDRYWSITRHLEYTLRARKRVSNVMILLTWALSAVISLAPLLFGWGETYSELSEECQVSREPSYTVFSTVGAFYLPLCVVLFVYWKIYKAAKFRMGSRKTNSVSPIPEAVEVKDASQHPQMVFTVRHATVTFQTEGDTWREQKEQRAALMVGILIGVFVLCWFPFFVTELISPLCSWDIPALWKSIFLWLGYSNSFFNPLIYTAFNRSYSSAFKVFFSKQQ", "assay": "Binding affinity against 5-hydroxytryptamine 5A receptor in HEK 293 cells was determined using [3H]LSD as radioligand", "assay_type": "cell-based, HEK293"}, "[8]": {"biological_target": "5-hydroxytryptamine receptor 2A (Rattus norvegicus, UniProt P14842)", "sequence (P14842 whole entry)": "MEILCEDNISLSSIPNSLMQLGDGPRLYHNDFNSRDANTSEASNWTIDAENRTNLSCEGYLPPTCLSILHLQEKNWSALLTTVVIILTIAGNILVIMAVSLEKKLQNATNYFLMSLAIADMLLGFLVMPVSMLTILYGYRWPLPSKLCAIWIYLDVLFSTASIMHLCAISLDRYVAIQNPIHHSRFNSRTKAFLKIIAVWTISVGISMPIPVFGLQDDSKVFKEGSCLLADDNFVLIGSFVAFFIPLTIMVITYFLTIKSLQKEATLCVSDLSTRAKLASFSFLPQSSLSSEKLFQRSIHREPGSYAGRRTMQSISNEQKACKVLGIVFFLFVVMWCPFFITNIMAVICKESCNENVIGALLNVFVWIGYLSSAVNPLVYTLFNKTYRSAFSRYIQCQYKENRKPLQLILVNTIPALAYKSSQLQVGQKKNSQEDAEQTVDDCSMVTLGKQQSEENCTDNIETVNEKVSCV", "assay": "Binding affinity for 5-hydroxytryptamine 2 receptor of rat cortical membrane using [3H]DOB radioligand"}, "[9]": {"biological_target": "T2, 5-hydroxytryptamine receptor 1F", "assay": "Binding affinity against 5-hydroxytryptamine 1F receptor in CHO using [3H]5-HT radioligand"}}}
{"smiles": "CN(C)CCc1cn(S(=O)(=O)c2ccccc2)c2ccc(O)cc12", "values": [{"measurement": "Ki", "setting": "[1]", "result": 19, "unit": "nM"}]}
{"smiles": "CN(C)CCc1cccc2[nH]c(C(=O)c3ccccc3)cc12", "values": [{"measurement": "Ki", "setting": "[1]", "result": 260, "unit": "nM"}]}
{"smiles": "COc1ccc2c(c1)C(CCN(C)C)CN2S(=O)(=O)c1ccccc1", "note": "(stereo not drawn)", "values": [{"measurement": "Ki", "setting": "[1]", "result": 63, "unit": "nM"}]}
{"smiles": "NCCc1cccc2c1ccn2S(=O)(=O)c1ccccc1", "values": [{"measurement": "Ki", "setting": "[2]", "result": 140, "unit": "nM"}, {"measurement": "Ki", "setting": "[1]", "result": 2.4, "unit": "nM"}, {"measurement": "Ki", "setting": "D(3) dopamine receptor", "result": 940, "unit": "nM"}, {"measurement": "Ki", "setting": "D(2) dopamine receptor", "result": "> 1700", "unit": "nM"}, {"measurement": "Ki", "setting": "[3]", "result": 47, "unit": "nM"}, {"measurement": "Ki", "setting": "[4]", "result": 4.5, "unit": "nM"}, {"measurement": "Ki", "setting": "[5]", "result": 6.5, "unit": "nM"}, {"measurement": "Ki", "setting": "[6]", "result": 29, "unit": "nM"}, {"measurement": "Ki", "setting": "D(4) dopamine receptor", "result": "> 3200", "unit": "nM"}, {"measurement": "Ki", "setting": "[7]", "result": 1200, "unit": "nM"}, {"measurement": "Ki", "setting": "[8]", "result": 4.8, "unit": "nM"}]}
{"smiles": "CN(C)CCc1cccc2c1cc(C(=O)c1ccccc1)n2S(=O)(=O)c1ccccc1", "values": [{"measurement": "Ki", "setting": "[2]", "result": 480, "unit": "nM"}, {"measurement": "Ki", "setting": "[1]", "result": 3, "unit": "nM"}, {"measurement": "Ki", "setting": "D(3) dopamine receptor", "result": 66, "unit": "nM"}, {"measurement": "Ki", "setting": "D(2) dopamine receptor", "result": 750, "unit": "nM"}, {"measurement": "Ki", "setting": "[3]", "result": 570, "unit": "nM"}, {"measurement": "Ki", "setting": "[4]", "result": 98, "unit": "nM"}, {"measurement": "Ki", "setting": "[5]", "result": 190, "unit": "nM"}, {"measurement": "Ki", "setting": "[6]", "result": 1300, "unit": "nM"}, {"measurement": "Ki", "setting": "D(4) dopamine receptor", "result": "> 3200", "unit": "nM"}, {"measurement": "Ki", "setting": "[7]", "result": 1600, "unit": "nM"}, {"measurement": "Ki", "setting": "[8]", "result": 6.6, "unit": "nM"}]}
{"smiles": "COc1ccc2c(c1)c(CCN(C)C)c(C)n2S(=O)(=O)c1ccccc1", "values": [{"measurement": "Ki", "setting": "[1]", "result": 12, "unit": "nM"}]}
{"smiles": "CN(C)CCc1cn(C(=O)OC(C)(C)C)c2ccc(O)cc12", "values": [{"measurement": "Ki", "setting": "[1]", "result": 370, "unit": "nM"}]}
{"smiles": "CN(C)CCc1cn(S(=O)(=O)c2ccccc2)c2ccc(C#N)cc12", "values": [{"measurement": "Ki", "setting": "[1]", "result": 33, "unit": "nM"}]}
{"smiles": "CN(C)CCc1cn(S(C)(=O)=O)c2ccccc12", "values": [{"measurement": "Ki", "setting": "[1]", "result": 620, "unit": "nM"}]}
{"smiles": "Cc1ccc(S(=O)(=O)n2cc3c4c(cccc42)[C@H](O)[C@@H](N(C)C)C3)cc1", "values": [{"measurement": "Ki", "setting": "[2]", "result": "> 5600", "unit": "nM"}, {"measurement": "Ki", "setting": "[1]", "result": 7.2, "unit": "nM"}, {"measurement": "Ki", "setting": "D(3) dopamine receptor", "result": 3700, "unit": "nM"}, {"measurement": "Ki", "setting": "D(2) dopamine receptor", "result": "> 1700", "unit": "nM"}, {"measurement": "Ki", "setting": "[4]", "result": 3900, "unit": "nM"}, {"measurement": "Ki", "setting": "[5]", "result": 3100, "unit": "nM"}, {"measurement": "Ki", "setting": "[6]", "result": "> 5800", "unit": "nM"}, {"measurement": "Ki", "setting": "D(4) dopamine receptor", "result": "> 3200", "unit": "nM"}, {"measurement": "Ki", "setting": "[7]", "result": "> 6400", "unit": "nM"}, {"measurement": "Ki", "setting": "[8]", "result": 320, "unit": "nM"}]}
{"smiles": "COc1ccc2c(c1)c(CCN(C)C)cn2S(=O)(=O)c1cccc(Cl)c1", "values": [{"measurement": "Ki", "setting": "[1]", "result": 7.9, "unit": "nM"}]}
{"smiles": "COc1ccc2c(c1)c(CCN(C)C)cn2S(=O)(=O)c1ccc(C)cc1", "values": [{"measurement": "Ki", "setting": "[1]", "result": 45, "unit": "nM"}]}
{"smiles": "COc1ccc2c(c1)c(CCN(C)C)cn2S(=O)(=O)c1ccccc1Cl", "values": [{"measurement": "Ki", "setting": "[1]", "result": 11, "unit": "nM"}]}
{"smiles": "CN(C)CCc1cn(C(=O)c2ccccc2)c2ccc(O)cc12", "values": [{"measurement": "Ki", "setting": "[2]", "result": 620, "unit": "nM"}, {"measurement": "Ki", "setting": "[1]", "result": 54, "unit": "nM"}, {"measurement": "Ki", "setting": "D(3) dopamine receptor", "result": "> 3500", "unit": "nM"}, {"measurement": "Ki", "setting": "[9]", "result": 29, "unit": "nM"}, {"measurement": "Ki", "setting": "D(2) dopamine receptor", "result": "> 2200", "unit": "nM"}, {"measurement": "Ki", "setting": "[4]", "result": 180, "unit": "nM"}, {"measurement": "Ki", "setting": "[5]", "result": 420, "unit": "nM"}, {"measurement": "Ki", "setting": "[6]", "result": 1600, "unit": "nM"}, {"measurement": "Ki", "setting": "D(4) dopamine receptor", "result": "> 3900", "unit": "nM"}, {"measurement": "Ki", "setting": "[7]", "result": 4500, "unit": "nM"}, {"measurement": "Ki", "setting": "[8]", "result": 200, "unit": "nM"}]}
